≈ marks a conversion by molar mass, not a printed value. Calls of active or inactive are those of the source. The calls are words filed in the database; no cut-off is given here.
What was measured:
[1] = test system: Staphylococcus aureus; experiment: Antimicrobial activity against hospital methicillin-resistant Staphylococcus aureus 573/11 after 18 hrs by twofold serial microdilution method; type: functional; conditions: 573/11, 18 h
How it was run: (§1)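 Twofold serial microdilution in Mueller-Hinton broth. Compound stock was made in DMSO and diluted in sterile water. Tested range was 0.125–512 µg/mL. Final inoculum was 10^5 CFU/mL. Plates were incubated 18 h at 35 °C. MIC is the lowest concentration preventing visible growth.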

[2] = test system: Bacillus cereus; experiment: Antimicrobial activity against Bacillus cereus ATCC 11778 at 400 ug after 18 hrs by disc-diffusion method; type: functional; conditions: ATCC 11778, 18 h, read-out: IZ
How it was run: (§2)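 Disc diffusion on Mueller-Hinton II agar per CLSI; 9 mm paper discs loaded with 400 µg compound from DMSO solution, dried, placed on agar; growth inhibition zone diameter read after 18 h at 35°C.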

[3] = test system: Staphylococcus epidermidis; experiment: Antimicrobial activity against hospital methicillin-resistant Staphylococcus epidermidis 76/04 after 18 hrs by twofold serial microdilution method; type: functional; conditions: 76/04, 18 h; how it was run: as §1
[4] = test system: Staphylococcus aureus; experiment: Antimicrobial activity against hospital methicillin-resistant Staphylococcus aureus 79/05 after 18 hrs by twofold serial microdilution method; type: functional; conditions: 79/05, 18 h; how it was run: as §1
[5] = test system: Mycobacterium tuberculosis; experiment: Antimycobacterial activity against drug-sensitive Mycobacterium tuberculosis Spec. 192; type: functional
How it was run: (§3)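 Classical test-tube successive-dilution method in Youmans' modification of Proskauer and Beck liquid medium with 10% bovine serum. Inoculum came from 14-day cultures. DMSO stock was 10 mg/mL, diluted geometrically in medium. Tubes were incubated at 37 °C. Concentrations tested were 3.1, 6.2, 12.5, 25, 50 and 100 µg/ml. MIC is the minimum concentration inhibiting growth relative to compound-free tubes.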

[6] = Cytotoxicity against BHK cells assessed as cell viability after 48 to 96 hrs by MTT assay; type: cell-based, Mesocricetus auratus; conditions: hamster
[7] = test system: Staphylococcus aureus; experiment: Antimicrobial activity against hospital methicillin-resistant Staphylococcus aureus 54/05 after 18 hrs by twofold serial microdilution method; type: functional; conditions: 54/05, 18 h; how it was run: as §1
[8] = test system: Staphylococcus aureus; experiment: Antimicrobial activity against Staphylococcus aureus ATCC 25923 at 400 ug after 18 hrs by disc-diffusion method; type: functional; conditions: ATCC 25923, 18 h, read-out: IZ; how it was run: as §2
[9] = test system: Staphylococcus epidermidis; experiment: Antimicrobial activity against Staphylococcus epidermidis ATCC 35984 at 400 ug after 18 hrs by disc-diffusion method; type: functional; how it was run: as §2
[10] = test system: Staphylococcus aureus; experiment: Ratio of ciprofloxacin MIC to compound MIC for hospital methicillin-resistant Staphylococcus aureus 573/11 after 18 hrs by twofold serial microdilution method; type: functional
How it was run: (§4)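 Ratio of MICs for ciprofloxacin and test agent, each from twofold serial broth microdilution in Mueller-Hinton broth following CLSI guidelines. DMSO stock was diluted in sterile water to 0.125–512 µg/mL, with a final inoculum of 10^5 CFU/mL.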

[11] = test system: Staphylococcus aureus; experiment: Antimicrobial activity against hospital methicillin-resistant Staphylococcus aureus 81/05 after 18 hrs by twofold serial microdilution method; type: functional; conditions: 81/05, 18 h; how it was run: as §1
[12] = test system: Staphylococcus epidermidis; experiment: Antimicrobial activity against Staphylococcus epidermidis ATCC 12228 after 18 hrs by twofold serial microdilution method; type: functional; conditions: ATCC 12228, 18 h
[13] = test system: Human alphaherpesvirus 1; experiment: Antiviral activity against Human herpesvirus 1 KOS ATCC VR-1493 infected in African green monkey Vero 76 cells assessed as reduction of virus-plaque formation after 3 days by crystal violet staining; type: functional, organism-based; conditions: Human alphaherpesvirus 1, KOS ATCC VR1493, Vero, 72 h
How it was run: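 Plaque reduction: Vero-76 at 2x10^5 cells/well grown to confluent monolayers, infected 2 h at 50–100 PFU/well; after removing unadsorbed virus, overlay of D-MEM, 1% inactivated FBS, 0.75% methylcellulose with or without serial compound dilutions; 3 days at 37°C, fixed and stained with crystal violet in 50% ethanol, plaques counted; EC50 by linear regression.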

[14] = test system: Staphylococcus aureus; experiment: Antimicrobial activity against Staphylococcus aureus ATCC 29213 at 400 ug after 18 hrs by disc-diffusion method; type: functional; conditions: ATCC 29213, 18 h, read-out: IZ; how it was run: as §2
[15] = test system: Micrococcus luteus; experiment: Antimicrobial activity against Micrococcus luteus ATCC 9341 at 400 ug after 18 hrs by disc-diffusion method; type: functional; how it was run: as §2
[16] = test system: Staphylococcus epidermidis; experiment: Ratio of ciprofloxacin MIC to compound MIC for hospital methicillin-resistant Staphylococcus epidermidis 31/04 after 18 hrs by twofold serial microdilution method; type: functional; how it was run: as §4
[17] = test system: Micrococcus luteus; experiment: Antimicrobial activity against Micrococcus luteus ATCC 10240 at 400 ug after 18 hrs by disc-diffusion method; type: functional; how it was run: as §2
[18] = test system: Staphylococcus epidermidis; experiment: Antimicrobial activity against Staphylococcus epidermidis ATCC 12228 at 400 ug after 18 hrs by disc-diffusion method; type: functional; how it was run: as §2
[19] = test system: Staphylococcus aureus; experiment: Antimicrobial activity against hospital methicillin-resistant Staphylococcus aureus 53/05 after 18 hrs by twofold serial microdilution method; type: functional; conditions: 53/05, 18 h; how it was run: as §1
[20] = test system: Staphylococcus aureus; experiment: Antimicrobial activity against hospital methicillin-resistant Staphylococcus aureus 80/05 after 18 hrs by twofold serial microdilution method; type: functional; conditions: 80/05, 18 h; how it was run: as §1
[21] = test system: Staphylococcus epidermidis; experiment: Antimicrobial activity against Staphylococcus epidermidis ATCC 35984 after 18 hrs by twofold serial microdilution method; type: functional; conditions: ATCC 35984, 18 h
[22] = test system: Staphylococcus epidermidis; experiment: Antimicrobial activity against hospital methicillin-resistant Staphylococcus epidermidis 63/04 after 18 hrs by twofold serial microdilution method; type: functional; conditions: 63/04, 18 h; how it was run: as §1
[23] = test system: Staphylococcus aureus; experiment: Ratio of ciprofloxacin MIC to compound MIC for hospital methicillin-resistant Staphylococcus aureus 53/05 after 18 hrs by twofold serial microdilution method; type: functional; how it was run: as §4
[24] = test system: Staphylococcus epidermidis; experiment: Antimicrobial activity against hospital methicillin-resistant Staphylococcus epidermidis 16/04 after 18 hrs by twofold serial microdilution method; type: functional; conditions: 16/04, 18 h; how it was run: as §1
[25] = test system: Staphylococcus epidermidis; experiment: Antimicrobial activity against hospital methicillin-resistant Staphylococcus epidermidis 24/04 after 18 hrs by twofold serial microdilution method; type: functional; conditions: 24/04, 18 h; how it was run: as §1
[26] = test system: Human immunodeficiency virus 1; experiment: Antiviral activity against HIV1 3B infected in human MT4 cells assessed as protection against virus-induced cytopathogenicity by MTT assay; type: functional, organism-based; conditions: Human immunodeficiency virus 1, 3B
[27] = test system: Enterococcus hirae; experiment: Antimicrobial activity against Enterococcus hirae ATCC 10541 at 400 ug after 18 hrs by disc-diffusion method; type: functional; how it was run: as §2
[28] = test system: Mycobacterium tuberculosis; experiment: Antimycobacterial activity against Mycobacterium tuberculosis H37Rv ATCC 25618; type: functional; how it was run: as §3
[29] = test system: Staphylococcus aureus; experiment: Ratio of ciprofloxacin MIC to compound MIC for hospital methicillin-resistant Staphylococcus aureus 79/05 after 18 hrs by twofold serial microdilution method; type: functional; how it was run: as §4
[30] = test system: Poliovirus 1; experiment: Antiviral activity against Poliovirus type 1 ATCC VR-1562 infected in African green monkey Vero 76 cells assessed as reduction of virus-plaque formation after 2 days by crystal violet staining; type: functional, organism-based; conditions: Enterovirus C, ATCC VR-1562, Vero, 48 h
[31] = test system: Staphylococcus epidermidis; experiment: Antimicrobial activity against hospital methicillin-resistant Staphylococcus epidermidis 151/04 after 18 hrs by twofold serial microdilution method; type: functional; conditions: 151/04, 18 h; how it was run: as §1
[32] = Cytotoxicity against African green monkey Vero 76 cells assessed as cell viability after 48 to 96 hrs by crystal violet staining; type: cell-based; conditions: chlorocebus sabaeus
[33] = test system: Staphylococcus epidermidis; experiment: Antimicrobial activity against hospital methicillin-resistant Staphylococcus epidermidis 62/04 after 18 hrs by twofold serial microdilution method; type: functional; conditions: 62/04, 18 h; how it was run: as §1

Row | Structure (SMILES) | MIC [1] [µg/mL] | zone of inhibition at 400 µg/disc [2] [mm] | MIC [3] [µg/mL] | MIC [4] [µg/mL] | MIC [5] [µg/mL] | CC50 [6] [µM] | MIC [7] [µg/mL] | zone of inhibition at 400 µg/disc [8] [mm] | Ratio [10] | MIC [11] [µg/mL] | MIC [12] [µg/mL] | EC50 [13] [µM] | zone of inhibition at 400 µg/disc [14] [mm] | Ratio [16] | MIC [19] [µg/mL] | MIC [20] [µg/mL] | MIC [21] [µg/mL] | MIC [22] [µg/mL] | Ratio [23] | MIC [24] [µg/mL] | also measured
1 | FC(F)(F)c1cccc(NC(S)=NCc2ccccc2)c1 | 16 (≈ 51.6 µM) | 15 | 8 (≈ 25.8 µM) | 16 (≈ 51.6 µM) | 25 (≈ 80.6 µM) | 45 | 8 (≈ 25.8 µM) | 19 | 128 | 8 (≈ 25.8 µM) | 32 (≈ 103 µM) | > 35 | 16 | 128 | 8 (≈ 25.8 µM) | 16 (≈ 51.6 µM) | 16 (≈ 51.6 µM) | 16 (≈ 51.6 µM) | 128 | 16 (≈ 51.6 µM) | zone of inhibition at 400 µg/disc ([9]; ATCC 35984, 18 h, read-out: IZ): 13 mm; zone of inhibition at 400 µg/disc ([15]; ATCC 9341, 18 h, read-out: IZ): 19 mm; zone of inhibition at 400 µg/disc ([17]; ATCC 10240, 18 h, read-out: IZ): 15 mm; zone of inhibition at 400 µg/disc ([18]; ATCC 12228, 18 h, read-out: IZ): 17 mm; MIC [25]: 16 µg/mL (≈ 51.6 µM); EC50 [26]: > 45 µM; inhibition zone (IZ) [27]: inactive; MIC [28]: 25 µg/mL (≈ 80.6 µM); Ratio [29]: 128; EC50 [30]: > 35 µM; MIC [31]: 16 µg/mL (≈ 51.6 µM); CC50 [32]: 35 µM; MIC [33]: 16 µg/mL (≈ 51.6 µM)
2 | FC(F)(F)c1cccc(NC(=S)Nc2ccc(Cl)cc2)c1 | 8 (≈ 24.2 µM) | 12 | 8 (≈ 24.2 µM) | 16 (≈ 48.4 µM) | > 100 | 10 | 16 (≈ 48.4 µM) | 12 | 128 | 16 (≈ 48.4 µM) | 8 (≈ 24.2 µM) | > 11 | 12 | 128 | 16 (≈ 48.4 µM) | 16 (≈ 48.4 µM) | 4 (≈ 12.1 µM) | 16 (≈ 48.4 µM) | 128 | 16 (≈ 48.4 µM) | inhibition zone (IZ) [9]: inactive; inhibition zone (IZ) [15]: inactive; inhibition zone (IZ) [17]: inactive; inhibition zone (IZ) [18]: inactive; MIC [25]: 16 µg/mL (≈ 48.4 µM); EC50 [26]: > 6.8 µM; inhibition zone (IZ) [27]: inactive; MIC [28]: > 100 µg/mL; Ratio [29]: 128; EC50 [30]: > 11 µM; MIC [31]: 8 µg/mL (≈ 24.2 µM); CC50 [32]: 11 µM; MIC [33]: 16 µg/mL (≈ 48.4 µM)
